From ChEMBL document CHEMBL1158703, “Psychopharmacological profile of the alkaloid psychollatine as a 5HT2A/C serotonin modulator” (2005)
Calls of active or inactive are those of the source.

Key:
Mus musculus [1] = test: Anxiolytic activity against CF1 mouse assessed as increase in number of crossings at 15 mg/kg after 30 mins by hole-board assay; assay type: functional, organism-based; parameters: dose 15 mg/kg
Outline: (§1)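 Hole-board set 15 cm high and divided into 16 squares, with photocells counting head-dips. Male CF1 mice were dosed i.p. and placed centrally 30 min later under dim light. Over 5 min, head-dips, rearings and squares crossed were counted. Values are mean ± SEM (N = 15), analysed by one-way ANOVA then SNK.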

Mus musculus [2] = test: Anxiolytic activity against CF1 mouse assessed as increase in number of crossings at 7.5 mg/kg after 30 mins by hole-board assay; assay type: functional, organism-based; parameters: dose 7.5 mg/kg; outline: as §1
Mus musculus [3] = test: Effect on short term memory of CF1 mouse assessed as reduction in step down latency at 7.5 mg/kg by passive avoidance test; assay type: functional
Mus musculus [4] = test: Anxiolytic activity against CF1 mouse assessed as increase in number of head dips at 7.5 mg/kg after 30 mins in presence of ritanserin by hole-board assay; assay type: functional, organism-based; parameters: dose 7.5 mg/kg
Outline: (§2)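 Male CF1 mice received ritanserin 2 mg/kg i.p. in 10% DMSO 30 min before the test drug at 7.5 mg/kg i.p. The 5 min hole-board session began 30 min later, counting head-dips, crossings and rearings. Values are mean ± SEM (N = 8-14), analysed by ANOVA/SNK.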

Mus musculus [5] = test: Anxiolytic activity against CF1 mouse assessed as increase in number of crossings at 7.5 mg/kg after 30 mins in presence of ritanserin by hole-board assay; assay type: functional, organism-based; parameters: dose 7.5 mg/kg; outline: as §2
Mus musculus [6] = test: Anxiolytic activity against CF1 mouse assessed as increase in time spent in light compartment at 7.5 mg/kg in presence of ritanserin for 5 mins; assay type: functional, organism-based; parameters: dose 7.5 mg/kg
Outline: (§3)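 Male CF1 mice received ritanserin 2 mg/kg i.p. (in 10% DMSO) 30 min before the test drug at 7.5 mg/kg i.p. The light/dark test followed 30 min later, scoring latency to first entry and time in the light compartment. Values are mean ± SEM (N = 8-10), analysed by one-way ANOVA/SNK.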

Mus musculus [7] = test: Antidepressant activity in CF1 mouse assessed as decrease in duration of immobility at 3 mg/kg during final 4 mins of the 6 mins session by forced swimming test; assay type: functional
Outline: (§4)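 Male adult CF1 mice given i.p. doses in saline (pH 7.0), N = 10. Each mouse swam 6 min in a 30 cm-diameter cylinder holding 20 cm of water at 25 ± 1 °C. Immobility was timed over the last 4 min. Values are mean ± SEM, analysed by ANOVA against saline.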

Mus musculus [8] = test: Effect on short term memory of CF1 mouse assessed as reduction in latency during aquisition at 100 mg/kg by passive avoidance test; assay type: functional
Outline: (§5)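 Step-down inhibitory avoidance in male CF1 mice with i.p. dosing 30 min before training. Stepping down during training gave a 0.3 mA scrambled foot shock for 15 s. The latency to step down during training was recorded, with no exclusion criterion applied. N = 20 per group; values are median (interquartile range).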

Mus musculus [9] = test: Effect on long term memory of CF1 mouse assessed as reduction in step down latency at 100 mg/kg by passive avoidance test; assay type: functional
Outline: (§6)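 Step-down inhibitory avoidance in male CF1 mice dosed i.p. immediately after training, during which a 0.3 mA foot shock for 15 s followed stepping down. Test step-down latency was recorded 24 h later without shock, with a 300 s cutoff. N = 20 per group; values are median (interquartile range).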

Mus musculus [10] = test: […] of CF1 mouse assessed as reduction in step down latency at 30 mg/kg by passive avoidance test; assay type: functional
Mus musculus [11] = test: Anxiolytic activity against CF1 mouse assessed as increase in number of head dips at 7.5 mg/kg after 30 mins by hole-board assay; assay type: functional, organism-based; parameters: dose 7.5 mg/kg; outline: as §1
Mus musculus [12] = test: Anxiolytic activity against CF1 mouse assessed as suppression of oxotremorine-treated tremors at 30 mg/kg; assay type: functional, organism-based; parameters: dose 30 mg/kg
Outline: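 Male CF1 mice were given the test drug i.p. in saline 30 min before oxotremorine 0.5 mg/kg. Each mouse was then placed alone in an acrylic cage for observation of tremor. Values are median (interquartile range), analysed by Kruskal–Wallis then Mann–Whitney U against saline + oxotremorine.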

Mus musculus [13] = test: Effect on long term memory of CF1 mouse assessed as reduction in step down latency at 7.5 mg/kg by passive avoidance test; assay type: functional; outline: as §6
Mus musculus [14] = test: Anxiolytic activity against CF1 mouse assessed as increase in number of rearings at 7.5 mg/kg after 30 mins in presence of ritanserin by hole-board assay; assay type: functional, organism-based; parameters: dose 7.5 mg/kg; outline: as §2
Mus musculus [15] = test: Anxiolytic activity against CF1 mouse assessed as increase in latency to enter in the dark compartment 7.5 mg/kg in presence of ritanserin for 5 mins; assay type: functional, organism-based; parameters: dose 7.5 mg/kg; outline: as §3
Mus musculus [16] = test: Effect on locomotory activity in CF1 mouse assessed as change in spontaneous activity at 3 to 30 mg/kg; assay type: functional, organism-based
Outline: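 Mice were habituated singly for 10 min in photocell activity cages and then dosed i.p. Diazepam was given in 10% propylene glycol. After 30 min, crossings were recorded for 15 min. n = 10–16, ANOVA then SNK.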

Mus musculus [17] = test: Antidepressant activity in CF1 mouse assessed as decrease in duration of immobility at 10 mg/kg during final 4 mins of the 6 mins session by forced swimming test; assay type: functional, organism-based; parameters: dose 10 mg/kg; outline: as §4
Mus musculus [18] = test: Potentiation of pentobarbital-induced sleeping time in CF1 mouse at 100 mg/kg; assay type: functional, organism-based; parameters: dose 100 mg/kg
Outline: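 Male CF1 mice (N = 9-12) were dosed i.p. and given sodium pentobarbital 40 mg/kg i.p. 30 min later. Sleeping time was recorded as the interval from loss to recovery of the righting reflex. Values are mean ± SEM, analysed by ANOVA against controls.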

Mus musculus [19] = test: Anxiolytic activity against CF1 mouse assessed as increase in time spent in light compartment at 7.5 mg/kg for 5 mins; assay type: functional, organism-based; parameters: dose 7.5 mg/kg
Outline: (§7)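 Light/dark box with a black, room-lit small compartment and a white large compartment lit at 400 lx. Male CF1 mice were acclimated at least 1 h under dim red light and dosed i.p. 30 min before testing. Recorded were latency to first entry and time spent in the light area. Values are mean ± SEM (N = 19-22), analysed by one-way ANOVA then SNK.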

Mus musculus [20] = test: […] of CF1 mouse assessed as reduction in step down latency at 3 mg/kg by passive avoidance test; assay type: functional
Mus musculus [21] = test: Anxiolytic activity against CF1 mouse assessed as increase in number of rearings at 15 mg/kg after 30 mins by hole-board assay; assay type: functional, organism-based; parameters: dose 15 mg/kg; outline: as §1
Mus musculus [22] = test: Anxiolytic activity against CF1 mouse assessed as increase in latency to enter in the dark compartment 7.5 mg/kg for 5 mins; assay type: functional, organism-based; parameters: dose 7.5 mg/kg; outline: as §7
Mus musculus [23] = test: Antidepressant activity in CF1 mouse assessed as decrease in duration of immobility at 7.5 mg/kg during final 4 mins of the 6 mins session by forced swimming test; assay type: functional; outline: as §4
Mus musculus [24] = test: Anxiolytic activity against CF1 mouse assessed as reduction in number in crossings at 200 mg/kg after 30 mins by hole-board assay; assay type: functional, organism-based; parameters: dose 200 mg/kg; outline: as §1
Mus musculus [25] = species on record: Mus musculus; test: Anticonvulsant activity against CF1 mouse assessed as protection against PTZ-induced convulsions for 60 mins; assay type: functional, organism-based
Outline: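 Male adult CF1 mice (n = 10/group) dosed i.p.; 30 min later pentylenetetrazol 88 mg/kg s.c. Each mouse placed alone in an acrylic chamber and watched 60 min for clonic convulsions lasting over 3 s. Read-out is the fraction of mice convulsing, analysed by Fisher's exact test.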

Mus musculus [26] = test: Effect on long term memory of CF1 mouse assessed as reduction in latency during aquisition at 7.5 mg/kg by passive avoidance test; assay type: functional; outline: as §5
Mus musculus [27] = test: Effect on long term memory of CF1 mouse assessed as reduction in latency during aquisition at 100 mg/kg by passive avoidance test; assay type: functional; outline: as §5

COC(=O)C1=CO[C@@H](O[C@H]2O[C@H](CO)[C@@H](O)[C@H](O)[C@H]2O)[C@@H]2C([C@@H]3NCCc4c3[nH]c3ccccc43)=CC[C@H]12 [PSYCHOLLATINE]
Activity (Mus musculus [1]): Active
Activity (Mus musculus [2]): Active
Activity (Mus musculus [3]): 9.6 s
Activity (Mus musculus [4]): inactive
Activity (Mus musculus [5]): inactive
Activity (Mus musculus [6]): inactive
Activity (Mus musculus [7]): 48.88 s
Activity (Mus musculus [8]): 6.8 s
Activity (Mus musculus [9]): 9.5 s
Activity (Mus musculus [10]): 12.8 s
Activity (Mus musculus [11]): Active
Activity (Mus musculus [12]): Active
Activity (Mus musculus [13]): 13.1 s
Activity (Mus musculus [14]): inactive
Activity (Mus musculus [15]): inactive
Activity (Mus musculus [16]): inactive
Activity (Mus musculus [17]): inactive
Activity (Mus musculus [18]): Active
Activity (Mus musculus [19]): Active
Activity (Mus musculus [20]): 11.8 s
Activity (Mus musculus [21]): Active
Activity (Mus musculus [22]): Active
Activity (Mus musculus [23]): 56.41 s
Activity (Mus musculus [24]): Active
Activity (Mus musculus [25]): inactive
Activity (Mus musculus [26]): 13.4 s
Activity (Mus musculus [27]): 5 s
